The text below walks through data of ChEMBL document CHEMBL1143681, “Bifunctional [2',6'-dimethyl-L-tyrosine1]endomorphin-2 analogues substituted at position 3 with alkylated phenylalanine derivatives yield potent mixed mu-agonist/delta-antagonist and dual mu-agonist/delta-agonist opioid ligands” (J Med Chem, 2007).

Assay [1] has as its target Mu-type opioid receptor (Rattus norvegicus, UniProt P33535). Briefly: Displacement of [3H]DAMGO from mu opioid receptor in Sprague-Dawley rat brain P2 synaptosome membrane. It counts as tissue-based. In a few lines: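 Competition binding at equilibrium (2.5 h, 22 °C) on Sprague-Dawley rat (150–160 g) brain P2 synaptosomes, preincubated 60 min at 22 °C to remove endogenous opioids. Radioligands: 3.5 nM [3H]DAMGO (μ) or 1.9 nM [3H]deltorphin-II (δ); nonspecific with 2 µM unlabeled peptide. GF/C filtration; duplicates, 5–8 doses, several preparations. Ki by Cheng-Prusoff (Kd 3.5 nM DAMGO, 1.4 nM deltorphin-II).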

Assay [2] has as its target Delta-type opioid receptor (Rattus norvegicus, UniProt P33533). Briefly: Displacement of [3H]deltorphin 2 from delta opioid receptor in Sprague-Dawley rat brain P2 synaptosome membrane. It counts as tissue-based. In general terms: In a radioligand displacement assay an active substance lowers the binding of a labelled ligand.
Assay [3] deals with Kappa-type opioid receptor (Cavia porcellus, UniProt P41144). The experiment in a line: Displacement of [3H]U-69593 from kappa opioid receptor in Hartley guinea pig cerebellum P2 synaptosome membrane. It counts as tissue-based.
Kappa-type opioid receptor, sequence (P41144 whole entry): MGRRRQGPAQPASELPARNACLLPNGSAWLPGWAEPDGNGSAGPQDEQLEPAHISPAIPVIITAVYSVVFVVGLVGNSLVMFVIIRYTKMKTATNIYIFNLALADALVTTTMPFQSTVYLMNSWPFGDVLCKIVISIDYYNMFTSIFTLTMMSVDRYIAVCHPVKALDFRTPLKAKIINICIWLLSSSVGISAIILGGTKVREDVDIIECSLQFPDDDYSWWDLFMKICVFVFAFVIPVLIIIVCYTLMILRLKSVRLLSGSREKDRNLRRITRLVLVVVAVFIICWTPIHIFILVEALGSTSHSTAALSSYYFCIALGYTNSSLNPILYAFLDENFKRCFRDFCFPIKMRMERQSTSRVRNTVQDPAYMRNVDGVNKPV
The target of assay [4] is Mu-type opioid receptor (Cavia porcellus, UniProt P97266). Briefly: Agonist activity at mu opioid receptor in Hartley guinea pig ileum assessed as inhibition of electrically-stimulated muscle contraction. It counts as functional, tissue-based. The method in brief:
(§1)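 Isolated tissue: myenteric plexus longitudinal muscle strips (2–3 cm) from small intestine of male Hartley guinea pigs (μ), or single mouse vas deferens (δ), in organ baths with balanced salt solution, pH 7.5. Inhibition of electrically evoked contraction; IC50 (nM) from dose-response curves, mean ± SE of five to six separate assays.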

Assay [5] deals with T1, Delta-type opioid receptor (Mus musculus, UniProt P32300). The experiment in a line: Agonist activity at delta opioid receptor in mouse vas deferens assessed as inhibition of electrically-stimulated muscle contraction. It counts as functional, tissue-based. The method in brief: as §1
T1 sequence (P32300 whole entry): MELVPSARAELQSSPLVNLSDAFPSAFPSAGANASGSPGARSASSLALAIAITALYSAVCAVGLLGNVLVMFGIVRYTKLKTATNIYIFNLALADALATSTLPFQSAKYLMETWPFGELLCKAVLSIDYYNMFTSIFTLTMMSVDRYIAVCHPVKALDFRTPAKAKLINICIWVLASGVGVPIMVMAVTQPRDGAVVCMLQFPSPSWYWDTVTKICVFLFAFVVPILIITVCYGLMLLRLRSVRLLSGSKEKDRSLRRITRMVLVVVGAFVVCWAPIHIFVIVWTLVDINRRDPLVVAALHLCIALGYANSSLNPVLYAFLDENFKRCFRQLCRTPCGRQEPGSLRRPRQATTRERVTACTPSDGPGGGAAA
The target in assay [6] is T1, Delta-type opioid receptor. Briefly: Antagonist activity at delta opioid receptor in mouse vas deferens assessed as inhibition of deltorphin 2-induced response. Particulars: read-out: pA2 (converted). It counts as functional, tissue-based. In a few lines:
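Single mouse vas deferens in organ bath, pH 7.5 buffer; δ antagonism measured against deltorphin II-induced inhibition of electrically evoked contraction. pA2 from Schild plot: negative log molar concentration needed to double deltorphin II concentration for the original response.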

The target of assay [7] is Opioid receptors; mu & delta (Rattus norvegicus) (UniProt P33533+P33535). The experiment in a line: Selectivity for mu opioid receptor over delta opiod receptor in Sprague-Dawley rat brain P2 synaptosome membrane. It counts as tissue-based.
Opioid receptors; mu & delta (Rattus norvegicus), sequence (P33533 whole entry, looked up): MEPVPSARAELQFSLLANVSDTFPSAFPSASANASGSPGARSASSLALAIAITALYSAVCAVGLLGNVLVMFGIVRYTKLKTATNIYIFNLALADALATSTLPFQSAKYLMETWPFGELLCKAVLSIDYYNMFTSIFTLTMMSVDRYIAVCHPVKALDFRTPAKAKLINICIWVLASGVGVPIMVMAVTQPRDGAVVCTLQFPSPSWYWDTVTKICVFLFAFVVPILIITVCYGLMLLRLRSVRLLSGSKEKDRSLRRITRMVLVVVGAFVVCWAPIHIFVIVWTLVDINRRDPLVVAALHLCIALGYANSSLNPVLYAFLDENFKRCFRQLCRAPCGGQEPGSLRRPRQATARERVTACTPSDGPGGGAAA
Opioid receptors; mu & delta (Rattus norvegicus), sequence (P33535 whole entry, looked up): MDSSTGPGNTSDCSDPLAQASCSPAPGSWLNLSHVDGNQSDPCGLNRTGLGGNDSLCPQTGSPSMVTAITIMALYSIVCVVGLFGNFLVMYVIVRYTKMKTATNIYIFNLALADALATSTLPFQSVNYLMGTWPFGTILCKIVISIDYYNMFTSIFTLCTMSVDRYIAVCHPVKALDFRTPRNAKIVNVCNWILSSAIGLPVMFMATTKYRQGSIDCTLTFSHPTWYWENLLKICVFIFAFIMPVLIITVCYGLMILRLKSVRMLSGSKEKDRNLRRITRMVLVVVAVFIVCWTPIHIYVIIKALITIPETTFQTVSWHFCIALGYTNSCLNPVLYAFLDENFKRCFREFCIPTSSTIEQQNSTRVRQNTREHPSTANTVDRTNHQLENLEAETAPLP
The target in assay [8] is Delta-type opioid receptor (Mus musculus) (UniProt P32300). Briefly: Agonist activity at delta opioid receptor in mouse vas deferens assessed as inhibition of electrically-stimulated muscle contraction at 10000 nM. It counts as functional, tissue-based. More on the design: scale not given: the % may be the effect or the level left. In a few lines: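 Mouse vas deferens in organ bath, physiological buffer pH 7.5; maximal inhibition of electrically evoked contraction recorded at 10,000 nM.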
Delta-type opioid receptor (Mus musculus), sequence (P32300 whole entry): as the sequence (P32300 whole entry) above

Molecules are shown by their SMILES. Where a SMILES comes first, the peptide text is derived from it. [ ]: non-standard residue; d: D form. Dmt = Cc1cc(O)cc(C)c1C[C@H](N)C(=O)O

Delta-type opioid receptor (Rattus norvegicus, UniProt P33533), sequence (P33533 whole entry): as the sequence (P33533 whole entry, looked up) above
Mu-type opioid receptor (Rattus norvegicus, UniProt P33535), sequence (P33535 whole entry): as the sequence (P33535 whole entry, looked up) above
Mu-type opioid receptor (Cavia porcellus, UniProt P97266), sequence (P97266 whole entry): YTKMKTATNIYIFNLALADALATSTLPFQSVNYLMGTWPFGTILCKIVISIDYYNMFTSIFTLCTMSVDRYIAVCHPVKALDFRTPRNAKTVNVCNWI

As to `Cc1cc(O)cc(C)c1C[C@H](NC(=O)[C@@H]1CCCN1C(=O)[C@@H](N)Cc1c(C)cc(O)cc1C)C(=O)N[C@@H](Cc1ccccc1)C(N)=O` (H-[Dmt]P[Dmt]F-NH2), the Ki at Mu-type opioid receptor [1] came to 0.092 nM; in assay [2] it was 80.8 nM; in assay [3], 998 nM. Also, the IC50 at Mu-type opioid receptor [4] is 1.94 nM; in assay [5] it was over 10000 nM. Moreover, the Kb in assay [6] is 87.1 nM.
Regarding `Cc1cc(O)ccc1C[C@H](NC(=O)[C@@H]1CCCN1C(=O)[C@@H](N)Cc1c(C)cc(O)cc1C)C(=O)N[C@@H](Cc1ccccc1)C(N)=O`, the Ratio Ki in assay [7] was 878. For the same compound, in assay [8], the Activity was under 1%.
On to `Cc1cc(C)c(C[C@H](NC(=O)[C@@H]2CCCN2C(=O)[C@@H](N)Cc2ccc(O)cc2)C(=O)N[C@@H](Cc2ccccc2)C(N)=O)c(C)c1`, for which the inhibitory constant (Ki) was found to be 0.44 nM on Mu-type opioid receptor [1] and 1360 nM in assay [2]. Moreover, the Ratio Ki in assay [7] turned out to be 3090. The IC50 was 1.9 nM at Mu-type opioid receptor [4] and over 10000 nM in assay [5]. Besides, the Activity in assay [8] was over 36.2%.
For `Cc1ccccc1C[C@H](NC(=O)[C@@H]1CCCN1C(=O)[C@@H](N)Cc1c(C)cc(O)cc1C)C(=O)N[C@@H](Cc1ccccc1)C(N)=O`, the Ki at Mu-type opioid receptor [1] is 0.18 nM; in assay [2], 4.61 nM; in assay [3], 176 nM. Also, the Ratio Ki in assay [7] was 26. For the same compound, the results for the IC50 (on Mu-type opioid receptor [4]; in assay [5]) were 0.16 nM and over 10000 nM, respectively. In addition, the Activity in assay [8] came to 0%. In addition, the Kb in assay [6] is 257 nM.
Regarding `Cc1cc(O)ccc1C[C@H](NC(=O)[C@@H]1CCCN1C(=O)[C@@H](N)Cc1ccc(O)cc1)C(=O)N[C@@H](Cc1ccccc1)C(N)=O`, the Ratio Ki in assay [7] came to 1150.
Turning to `Cc1cc(C)cc(C[C@H](NC(=O)[C@@H]2CCCN2C(=O)[C@@H](N)Cc2c(C)cc(O)cc2C)C(=O)N[C@@H](Cc2ccccc2)C(N)=O)c1`, the inhibition constant Ki at Mu-type opioid receptor [1] is 0.11 nM; in assay [2] it was 11.6 nM; in assay [3], 830 nM. In assay [7], the Ratio Ki stood at 105. Further, the IC50 at Mu-type opioid receptor [4] is 14.4 nM; in assay [5] it was over 10000 nM. Besides, the Activity in assay [8] is over 7.1%. The Kb in assay [6] was 170 nM.
In the case of `Cc1cc(O)cc(C)c1C[C@H](NC(=O)[C@@H]1CCCN1C(=O)[C@@H](N)Cc1ccc(O)cc1)C(=O)N[C@@H](Cc1ccccc1)C(N)=O` (H-YP[Dmt]F-NH2), the Ki at Mu-type opioid receptor [1] came out at 2.63 nM; in assay [2], 3020 nM. Besides, the 50% inhibitory concentration (IC50) amounted to 541 nM on Mu-type opioid receptor [4] and 978 nM in assay [5].
With `Cc1cc(C)cc(C[C@H](NC(=O)[C@@H]2CCCN2C(=O)[C@@H](N)Cc2ccc(O)cc2)C(=O)N[C@@H](Cc2ccccc2)C(N)=O)c1`, the inhibition constant (Ki) at Mu-type opioid receptor [1] amounted to 6.19 nM; in assay [2], 3450 nM. In assay [7], the Ratio Ki amounted to 558. Moreover, the concentration for half-maximal inhibition (IC50) is 389 nM at Mu-type opioid receptor [4] and over 10000 nM in assay [5]. The Activity in assay [8] was over 8%.
Take `Cc1cccc(C(C)C)c1C[C@H](NC(=O)[C@@H]1CCCN1C(=O)[C@@H](N)Cc1ccc(O)cc1)C(=O)N[C@@H](Cc1ccccc1)C(N)=O`: the inhibition constant (Ki) on Mu-type opioid receptor [1] came to 0.45 nM; in assay [2], 543 nM. In addition, the Ratio Ki in assay [7] worked out at 1220. In addition, the IC50 at Mu-type opioid receptor [4] is 2.74 nM.
Consider `Cc1cc(C)c(C[C@H](NC(=O)[C@@H]2CCCN2C(=O)[C@@H](N)Cc2c(C)cc(O)cc2C)C(=O)N[C@@H](Cc2ccccc2)C(N)=O)c(C)c1`, for which the Ki turned out to be 0.18 nM at Mu-type opioid receptor [1], 1.83 nM in assay [2] and 172 nM in assay [3]. Moreover, in assay [7], the Ratio Ki came to 10. The figures for the IC50 (on Mu-type opioid receptor [4]; in assay [5]) were 0.21 nM and over 10000 nM, respectively. In addition, the Activity in assay [8] is over 22.2%. In assay [6], the Kb was 0.891 nM.
Regarding `Cc1cccc(C)c1C[C@H](NC(=O)[C@@H]1CCCN1C(=O)[C@@H](N)Cc1ccc(O)cc1)C(=O)N[C@@H](Cc1ccccc1)C(N)=O`, the Ki at Mu-type opioid receptor [1] was 0.044 nM; in assay [2], 1440 nM; in assay [3], over 4000 nM. Moreover, the Ratio Ki in assay [7] stood at 32700. The IC50 stood at 0.38 nM at Mu-type opioid receptor [4] and 1.39 nM in assay [5].
Regarding `Cc1ccccc1C[C@H](NC(=O)[C@@H]1CCCN1C(=O)[C@@H](N)Cc1ccc(O)cc1)C(=O)N[C@@H](Cc1ccccc1)C(N)=O`, the Ki came to 0.22 nM at Mu-type opioid receptor [1] and 1740 nM in assay [2]. For the same compound, the Ratio Ki in assay [7] worked out at 7880. In addition, the half-maximal inhibitory concentration (IC50) on Mu-type opioid receptor [4] turned out to be 1.33 nM; in assay [5], 15.7 nM.
With `Cc1cccc(C)c1C[C@H](NC(=O)[C@@H]1CCCN1C(=O)[C@@H](N)Cc1c(C)cc(O)cc1C)C(=O)N[C@@H](Cc1ccccc1)C(N)=O`, the inhibition constant (Ki) on Mu-type opioid receptor [1] was found to be 0.069 nM; in assay [2], 2.27 nM; in assay [3] it was 94.2 nM. Besides, the Ratio Ki in assay [7] turned out to be 33. Also, the half-inhibitory concentration (IC50) at Mu-type opioid receptor [4] was found to be 0.12 nM. The Kb in assay [6] is 7.08 nM.
With `Cc1cc(O)cc(C)c1C[C@H](N)C(=O)N1CCC[C@H]1C(=O)N[C@@H](Cc1ccccc1)C(=O)N[C@@H](Cc1ccccc1)C(N)=O`, the Ki at Mu-type opioid receptor [1] turned out to be 0.26 nM; in assay [2], 99.2 nM; in assay [3], 489 nM. Also, in assay [7], the Ratio Ki was found to be 382. Further, the half-maximal inhibitory concentration (IC50) at Mu-type opioid receptor [4] was 0.26 nM; in assay [5], 0.59 nM.
`CCc1cccc(C)c1C[C@H](NC(=O)[C@@H]1CCCN1C(=O)[C@@H](N)Cc1ccc(O)cc1)C(=O)N[C@@H](Cc1ccccc1)C(N)=O`: the Ki was 0.46 nM on Mu-type opioid receptor [1] and 491 nM in assay [2]. Also, the Ratio Ki in assay [7] is 1070. The half-inhibitory concentration (IC50) turned out to be 2.35 nM at Mu-type opioid receptor [4] and 277 nM in assay [5].
In the case of `CCc1cccc(C)c1C[C@H](NC(=O)[C@@H]1CCCN1C(=O)[C@@H](N)Cc1c(C)cc(O)cc1C)C(=O)N[C@@H](Cc1ccccc1)C(N)=O`, the inhibition constant (Ki) at Mu-type opioid receptor [1] turned out to be 0.21 nM; in assay [2] it was 3.03 nM; in assay [3] it was 278 nM. The Ratio Ki in assay [7] is 14. The IC50 on Mu-type opioid receptor [4] was 0.17 nM; in assay [5], 0.51 nM.
Regarding `Cc1cc(O)cc(C)c1C[C@H](N)C(=O)N1CCC[C@H]1C(=O)N[C@@H](Cc1c(C)cccc1C(C)C)C(=O)N[C@@H](Cc1ccccc1)C(N)=O`, the inhibitory constant (Ki) at Mu-type opioid receptor [1] was found to be 0.32 nM; in assay [2], 4.61 nM; in assay [3], 205 nM. Also, the Ratio Ki in assay [7] was 14. The 50% inhibitory concentration (IC50) on Mu-type opioid receptor [4] was found to be 0.2 nM; in assay [5], 5.56 nM.

One may read the Ki as the dissociation constant of the complex between target and ligand, obtained from inhibition or displacement. Broadly, the IC50 is the concentration that inhibits the measured activity by half.
